Each structure is given as a SMILES string. Active and inactive are the calls of the source.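 How the source made its calls, unless noted: active means fluorescence slope after compound addition differing from the mean of all screened samples at 99.7% confidence, in either direction; inactive means the rest.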

Usually inhibition stands for the relative decrease from the control value, in per cent.

A short description of experiment [1]: inhibitors of TNFa-induced NFkB p65 translocation, primary screen, imaging, HUVEC, MLSMR starter and 10KST1 sets (AID 438;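 active means inhibition above 20% together with a positive visual image hit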;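 further: compound added about 3h40 before a 20 min TNFalpha stimulation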;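 on inhibition: signal is the nuclear over cytoplasmic p65 intensity ratio per well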). The conditions noted are these: HUVEC TNFa-induced p65 nuclear translocation; cell count: measured here: nuclei count (cytotoxicity indicator), at 2.08 µM; inhibition: at 2 µM, stronger effect = higher value, 0% TNFa-plus-vehicle, 100% no-TNFa wells.

A short description of experiment [2]: inhibitors of mutant huntingtin aggregation, primary screen, imaging, exon1htt(103Q)mCFP cells, high-content imaging (AID 483;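 active means visual image review flags a hit and inhibition of aggregation exceeds 20%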;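 further: compound exposure lasted 3 days before fixation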;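 on nuclei count: percent of the per-plate median nuclei count of sample wells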). The following applies: exon1htt(103Q)mCFP cell line, aggregate imaging, at 2 µM; inhibition of aggregation: stronger effect = higher value; nuclei count: measured here: cell count, toxicity.
A short description of experiment [3]: inhibitors of E-selectin induction by TNFa, primary screen, imaging, HUVEC, immunofluorescence, MLSMR starter and 10KST1 sets (AID 487;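 active means visually confirmed hit in the image check and inhibition above 20%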;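 on inhibition: signal is fraction of cell area covered by stained E-selectin grains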;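 on nuclei count: 100% = median nuclei count of all wells on the same plate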). The conditions noted are these: HUVEC TNFalpha-induced E-selectin immunofluorescence imaging, at 2 µM; inhibition: stronger effect = higher value; nuclei count: measured here: cell number, toxicity.
For experiment [4], the target named is Voltage-gated potassium channel subunit beta-2 (Rattus norvegicus) (UniProt P62483). The experiment can be described thus: KvBeta enzyme negative modulators, primary screen, biochemical, NADPH fluorescence (AID 622;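 active means fluorescence slope higher than the sample average by over 3 SD, cut at about -0.22 in these data, passing the limit was not always enough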;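 further: slope of raw intensity against log time taken from 70 to 1610 s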). The conditions noted are these: recombinant KvBeta, 4-cyanobenzaldehyde reduction, at 10 µM, stronger effect = higher value.
Sequence of Voltage-gated potassium channel subunit beta-2 (Rattus norvegicus) (P62483 whole entry, looked up): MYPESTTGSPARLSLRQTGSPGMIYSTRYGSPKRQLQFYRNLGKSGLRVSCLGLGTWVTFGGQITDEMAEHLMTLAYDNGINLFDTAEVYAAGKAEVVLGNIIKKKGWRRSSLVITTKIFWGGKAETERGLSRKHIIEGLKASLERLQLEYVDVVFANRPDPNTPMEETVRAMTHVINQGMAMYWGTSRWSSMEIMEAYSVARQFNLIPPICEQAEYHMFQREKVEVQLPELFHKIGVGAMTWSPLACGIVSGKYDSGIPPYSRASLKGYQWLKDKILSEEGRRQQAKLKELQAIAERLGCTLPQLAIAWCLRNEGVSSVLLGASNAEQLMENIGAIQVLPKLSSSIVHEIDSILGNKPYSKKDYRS
The target is the same in experiment [5]. The experiment can be described thus: KvBeta positive modulators, primary screen, biochemical, NADPH fluorescence (AID 623;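 active means NADPH fluorescence slope more negative than the mean of all samples by about 3 SD, 99.7% confidence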;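 further: fluorescence intensity change per second fitted from 20 to 320 s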). The conditions noted are these: Recombinant KvBeta, NADPH fluorescence decrease slope, 10 min; at 10 µM; stronger effect = lower value.
Experiment [6] deals with Alpha-2C adrenergic receptor (Homo sapiens) (UniProt P18825). The experiment can be described thus: modulators of alpha2C/GIRK thallium flux, primary screen, cell-based, HEK293 alpha2C/GIRK1/2 (AID 624).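 Further: slope of fluorescence ratio to pre-addition baseline per second over 15 to 24 s.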 The conditions noted are these: thallium flux BTC fluorescence, at 10 µM, actives lie on both sides.
Sequence of Alpha-2C adrenergic receptor (Homo sapiens) (P18825 whole entry, looked up): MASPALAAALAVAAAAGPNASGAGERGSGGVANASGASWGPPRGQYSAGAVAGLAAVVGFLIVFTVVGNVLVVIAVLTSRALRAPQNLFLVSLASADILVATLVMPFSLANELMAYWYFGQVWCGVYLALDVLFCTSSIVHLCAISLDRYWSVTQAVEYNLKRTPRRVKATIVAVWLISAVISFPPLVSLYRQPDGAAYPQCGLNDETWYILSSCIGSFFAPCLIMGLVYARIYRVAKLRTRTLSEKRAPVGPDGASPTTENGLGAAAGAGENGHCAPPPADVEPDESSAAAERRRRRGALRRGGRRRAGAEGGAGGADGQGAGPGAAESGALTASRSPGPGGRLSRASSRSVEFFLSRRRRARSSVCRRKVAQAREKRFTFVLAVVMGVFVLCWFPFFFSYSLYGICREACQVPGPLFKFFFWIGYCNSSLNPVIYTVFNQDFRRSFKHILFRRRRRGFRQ
Experiment [7] is described as follows: inhibitors of larval lipid processing in zebrafish, primary screen, whole organism, PED6 fluorescence, gall bladder and intestine (AID 686;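 active means a full or partial loss of lipid-probe fluorescence in the fish gall bladder, intestine or both, judged by eye; inactive means no fluorescence loss, or compound toxic to the fish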;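 further: larvae 5 to 7 days old with five fish per well; signal comes from phospholipase A2 cleavage of quenched PED6 carried via bile; overnight exposure to compound and PED6 before scoring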). The conditions noted are these: Zebrafish larvae PED6 lipid processing, fluorescence scoring; screened at 20 µM (by protocol). In short, it runs like this:
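Also added: quenched phospholipase substrate PED6, 100 nM final, ingested by larvae; System: zebrafish larvae, 5-7 d; Quantity: 5 larvae per well; Compound: 20 µM single dose; Schedule: overnight compound and PED6 incubation; Read-out: visual per-well fluorescence inhibition score; Measured by: By-eye fluorescence microscopy; Medium: E3.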

The nature of experiment [8]: inhibitors of Sendai virus-induced IRF3 signaling, primary screen, TLR/RLR signaling modifier project, cell-based, Sendai virus stimulus, luciferase, 10K MLSCN set (AID 602276;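 active means inhibition at or above 50% at 10 µM; inactive means inhibition below 50%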;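 further: firefly luciferase from ISG56 promoter only with Renilla not read in this screen; 0% = Sendai virus plus DMSO and 100% = medium plus DMSO without virus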). The following applies: HEK293 RL24 IRF3 luciferase reporter, at 10 µM, stronger effect = higher value.
Experiment [9] in a line: inhibitors of poly I:C-induced TLR3 signaling, primary screen, cell-based, poly I:C stimulus, luciferase, 10K MLSCN set (AID 602277;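 active means inhibition of the reporter signal at or above 50%; inactive means inhibition below 50%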). The conditions noted are these: HEK293-TLR3 RL24 IRF3 luciferase reporter, at 10 µM, stronger effect = higher value. In general terms: A reporter such as luciferase makes a cellular process visible.

On to `CCC(=O)Oc1ccc(C/C(=N\O)c2ccc(O)cc2O)o1`, for which, in experiment [1], the cell count stood at 405. Besides, the inhibition in experiment [1] is 1.5% (inactive); in experiment [3], -54.6% (inactive); in [8] it was -8.2% (inactive); in experiment [9], -21.3% (inactive). Besides, in [2], the inhibition of aggregation is 24.3% (inactive). Also, the nuclei count was 95.9% in experiment [2] and 115% in experiment [3]. Also, the fluorescence slope in [4] was -0.502 (inactive). The NADPH fluorescence slope in experiment [5] was 4.5e-05 (inactive). Also, in experiment [6], the slope is 0.00444 (inactive). For the same molecule, the molecule was classed as inactive in experiment [7].

With `CCOC(=O)c1c(N)c(C#N)nn1-c1ccccc1C(=O)OC`, the cell count in experiment [1] turned out to be 516. Also, the inhibition was -3.6% (inactive) in [1], -41.6% (inactive) in experiment [3], 9.81% (inactive) in [8] and 20.2% (inactive) in [9]. In addition, in [2], the inhibition of aggregation is 30.5% (inactive). Besides, the nuclei count came to 81% in [2] and 101% in experiment [3]. In addition, in [4], the fluorescence slope was -0.364 (inactive). In addition, the NADPH fluorescence slope in experiment [5] is -4.6e-05 (inactive). Besides, the slope in [6] was 0.00521 (inactive). Moreover, the call in experiment [7] was inactive.

As for `O=C(Cc1cccs1)N(c1ccccc1)C1C=CS(=O)(=O)C1` (stereo unspecified), in experiment [1], the cell count was 294. Besides, the inhibition in [1] was 4.2% (inactive); in [3] it was 8.4% (inactive); in experiment [8], 10.7% (inactive); in [9], 15.6% (inactive). Moreover, in [2], the inhibition of aggregation is -21.3% (inactive). For the same molecule, the nuclei count in [2] was 110%; in [3], 88.2%. The fluorescence slope in [4] is -0.376 (inactive). In addition, the NADPH fluorescence slope in experiment [5] is -5.4e-05 (inactive). Further, the slope in [6] is 0.0046 (inactive). Moreover, the result in experiment [7] was inactive.

Turning to `Cc1cccc(C(=O)O)c1NC(=O)c1ccc(F)cc1`, in experiment [1], the cell count was determined as 343. The inhibition is 0.2% (inactive) in experiment [1], 21.9% (inactive) in experiment [3], -3.9% (inactive) in experiment [8] and 2.7% (inactive) in experiment [9]. The inhibition of aggregation in [2] was -4.7% (inactive). Besides, the nuclei count was determined as 99.9% in experiment [2] and 97.3% in [3]. In experiment [4], the fluorescence slope is -0.333 (inactive). Besides, the NADPH fluorescence slope in [5] was -1.3e-05 (inactive). Besides, in experiment [6], the slope was 0.00577 (inactive). The molecule was called inactive in [7].

As for `CCC1(C)Cc2c(sc3nc(SCC(=O)O)[nH]c(=O)c23)CO1` (stereo unspecified), the cell count in experiment [1] stood at 549. Moreover, the inhibition in experiment [1] was -14.6% (inactive); in experiment [3] it was -41% (inactive); in experiment [8], 1.92% (inactive); in experiment [9], 7.26% (inactive). The inhibition of aggregation in experiment [2] is -5% (inactive). The results for the nuclei count in experiment [2] and in experiment [3] were 114% and 104%, respectively. In addition, in [4], the fluorescence slope was -0.391 (inactive). For the same molecule, in [5], the NADPH fluorescence slope is -1.8e-05 (inactive). Further, the slope in experiment [6] was 0.00549 (inactive). Further, the outcome in experiment [7] was inactive.

Take `COCCNC(=O)C(c1ccc(C)o1)N(C(=O)c1snc(C(N)=O)c1N)c1ccc(C)cc1` (stereo unspecified): the cell count in [1] is 498. Also, the inhibition was -3.6% (inactive) in experiment [1], 73.6% (inactive) in [3], 12.5% (inactive) in experiment [8] and 7.41% (inactive) in experiment [9]. Besides, the inhibition of aggregation in [2] was 19.7% (inactive). The nuclei count in [2] was found to be 94%; in experiment [3], 65.5%. Also, the fluorescence slope in experiment [4] was -0.378 (inactive). Also, the NADPH fluorescence slope in experiment [5] is -5.3e-05 (inactive). Moreover, the slope in experiment [6] was 0.00521 (inactive). For the same molecule, the outcome in experiment [7] was inactive.

Turning to `COC(=O)c1c(NC(=O)CCc2ccc(C)o2)sc(C)c1C`, the cell count in [1] was 568. Further, the inhibition in experiment [1] was 6.6% (inactive); in experiment [3], -69.4% (inactive); in experiment [8] it was 15.7% (inactive); in [9], 31.1% (inactive). Moreover, the inhibition of aggregation in experiment [2] was 7.9% (inactive). The nuclei count in experiment [2] was found to be 79.4%; in experiment [3], 91%. The fluorescence slope in experiment [4] was -0.294 (inactive). In addition, the NADPH fluorescence slope in [5] is -1.6e-05 (inactive). The slope in experiment [6] was 0.00498 (inactive). Besides, in experiment [7], the molecule was called inactive.

Take `COc1ccc(OC)c(NS(=O)(=O)Cc2ccccc2)c1`: the cell count in experiment [1] amounted to 356. Moreover, the inhibition in experiment [1] was 6.3% (inactive); in experiment [3] it was -73.7% (inactive); in experiment [8] it was 13.9% (inactive); in experiment [9], 16.5% (inactive). In [2], the inhibition of aggregation is -14.8% (inactive). Further, the nuclei count was 110% in [2] and 120% in experiment [3]. Also, in experiment [4], the fluorescence slope is -0.424 (inactive). For the same molecule, the NADPH fluorescence slope in experiment [5] is -1.8e-05 (inactive). The slope in experiment [6] is 0.00242 (inactive). The molecule was called inactive in experiment [7].

The values above are taken from PubChem BioAssay.
